Test system: MS2 coat protein
Test: apparent Kd, MS2 coat protein; higher = weaker binding; RNA-MaP array; FMN 200 µM where present
Summary of the method: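 Stalled E. coli RNA polymerase produced the designs on Illumina sequencing-chip clusters. SNAP-549-labelled MS2 coat protein was added from 0.7 or 1.5 nM, doubling to 3 µM, without and then with constant ligand, in 100 mM Tris-HCl pH 7.5, 80 mM KCl, 4 mM MgCl2, BSA, DTT, yeast tRNA and Tween-20. The apparent Kd is the median of filtered per-cluster fits of green signal normalised to red-channel RNA signal and control-cluster median Fmax.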

[1] = designed as: OFF switch for flavin mononucleotide, no ligand
[2] = ligand present: flavin mononucleotide, designed as: OFF switch for flavin mononucleotide
[3] = designed as: ON switch for flavin mononucleotide, no ligand
[4] = ligand present: flavin mononucleotide, designed as: ON switch for flavin mononucleotide

| Sequence | apparent Kd [1] [nM] | apparent Kd [2] [nM] | apparent Kd [3] [nM] | apparent Kd [4] [nM] |
| --- | --- | --- | --- | --- |
| AGUUCACAUGAGGAUCACCCAUGUCAGGAUAUCGACUGAACAGCUUCGGCUGUUCAGUCGAGAAGGGACAAUUA | 46.5 | 104 | – | – |
| AGUUUUGUACAUGAGGAUCACCCAUGUUAAUAUGUGGUAGUCAGAAGGCAUUGUUAGUGUUUAUAUGAGGAUAUGAUUAGGCAG | – | – | 46.6 | 24.6 |
| AGUUUUUAUGUCAGGAUAUCAGUAGGUCUCCCGGAUGAGAAGGGACAUGAGGAUCACCCAUGUAACCAAAGAGC | 15.6 | 18.5 | – | – |
| AUAAAACAUGAGGAUCACCCAUGUAAAAAUAUGGGAGGAUAUGCGAAAUAAAAUAAAUAAGCAGAAGGCCUAAAAA | – | – | 50.4 | 23.7 |
| AUAAAACAUGAGGAUCACCCAUGUCAACAAAGUCGAGGAUAUGGGCAAAUAAAAUAAGAACCAGAAGGCGAAUAUU | – | – | 223 | 48 |
| AUAAAUCAUGUAGGAUAUGCGUGGCGAAGCUAUGCAGAAGGACAUGAGGAUCACCCAUGUCAUUCCGUCUGCGUACAGACGGAA | 34.5 | 308 | – | – |
| AUAAAUGAUGAGGAUAUCACUAGCGAUAGCUAGUGAGAAGGCAUCACAUGAGGAUCACCCAUGUGCUCCAAUAA | 115 | 486 | – | – |
| AUAAGCUCGUCAGGAUAUACAACACUGUGUAAGCAGUGUGGUAUGAUCACAUGAGGAUCACCCAUGUAGAAGGGACGAGCUUAU | 6.33 | 43.4 | – | – |
| AUAAUGAGAGGAUAUACAUGAGGAUCACCCAUGUUUUUAUCACGUCGUGCUCCAUUACGUAGAAGGCUCAUUUA | 36.3 | 53.7 | – | – |
| AUAAUGCGAGGAUAUACAUGAGGAUCACCCAUGUAAUUCAAUCGGAGAGCCACAUUUCGUAGAAGGUGCAUUAA | 15.7 | 21.4 | – | – |
| AUAAUGCGAGGAUAUACAUGAGGAUCACCCAUGUAAUUCCAUCGGAGAGCCACAUUUCGUAGAAGGUGCAUUUA | 15.4 | 15.4 | – | – |
| AUAAUUUUAUAUAUCAUUUUAAUCAGAAGGCAUAACAUGAGGAUCACCCAUGUAAAUUAUUGUUAUGAGGAUAUGAUUUGGUUA | 20.3 | 72.2 | – | – |
| AUAAUUUUAUUUUUCCCAAGAAUCAGAAGGCAUUACAUGAGGAUCACCCAUGUUUUGGAUAGUAAUGAGGAUAUGAUAUGGUUA | 10.2 | 23.5 | – | – |
| AUACGGAGGGAGAAGGGCUAGGAGGUCCAGCUUAUGUGUGUUGCAACAUGAGGAUCACCCAUGUAGCAGGAUAUCCCUUGUACA | 42.9 | 231 | – | – |
| AUACUAAAUGAAGGAUAUCUAAGCAUACACCUGAGAGAAGGUCAUUUUGACAUGAGGAUCACCCAUGUUGUGGUUAAUGGGUUA | 237 | 225 | – | – |
| AUAGCAACAUGAGGAUCACCCAUGUAGGAUAUCGCUAUUGUAAUCAUGAAACAUGAUUACAAUAGCGAGAAGGACAUAUGCUAG | 11.5 | 12.2 | – | – |
| AUAGUGCGCGAGAAGGACGUACCACAUGAGGAUCACCCAUGUGUGGUACGUAGGAUAUUGCACAUGAGGAUCACCCAUGUGGAU | – | – | 19.5 | 34.6 |
| AUAUAACAUGAGGAUCACCCAUGUCAACAAAGUCGAGGAUAUGGGCAAAUAAAAUAAGAACCAGAAGGCGAAUAAU | – | – | 291 | 51.9 |
| AUAUAAUAUCAGGAUAUGACUAGCCUCGGCUAGUCAGAAGGGAUGACAUGAGGAUCACCCAUGUGAUCAUAUAU | 32.8 | 156 | – | – |
| AUAUAGAUGGUCAGGAUAUGCUAGUGGUAACAGUAGCAGAAGGGACAUGAGGAUCACCCAUGUGGAUACUGCUC | 23.9 | 93.6 | – | – |
| AUAUAUACAAAGUUACAUGAGGAUCACCCAUGUUUAUUGGGAAGAAGGGUAACAUUAUUAGAUGUAUAGGAUAUUUCACGAUUG | – | – | 513 | 320 |
| AUAUAUAUAUAGAAGGUGCCAGCGAGAGCUGCACAUGAGGAUCACCCAUGUUGUCGGUGACGACGCAAGGAUAUAUAUAUAUAU | – | – | 34 | 15.4 |
| AUAUCCCGAGGAUAUACAUGAGGAUCACCCAUGUCGGGCCUCUGGCCUAAGGCCGAAAGUAGAAGGUGGGUUUC | 177 | 250 | – | – |
